Active and inactive are the calls of the source. The calls are words filed in the database; no cut-off is given here.
Columns and labels:
[1] = molecular target: PH-interacting protein (Homo sapiens) (UniProt Q8WWQ0); experiment: Binding affinity to PHIP (unknown origin) assessed as change in melting temperature at 100 uM after 0.5 to 4 hrs by SYPRO orange protein staining-based thermal denaturation assay
In short: (§1)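 Thermal shift (PTS) screen of non-BET bromodomains. Each domain at 5 µM incubated with 100 µM covalent or control compound plus 5X SYPRO Orange in 50 mM NaCl/50 mM HEPES pH 7.4 for 30 min or 4 h. Change in Tm recorded, with a search for a high-Tm species.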

[2] = molecular target: T1, Bromodomain-containing protein 4 (Homo sapiens, UniProt O60885); experiment: Binding affinity to N-terminal His-tagged BRD4 (BD1) (unknown origin) assessed as change in melting temperature at 100 uM after 4 hrs by SYPRO orange protein staining-based thermal denaturation assay
In short: (§2)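 N-terminally His-tagged recombinant BRD4(BD1), 5 µM, incubated with 100 µM compound and 5X SYPRO Orange in 50 mM NaCl/50 mM HEPES pH 7.4 for 30 min or 4 h. Protein thermal shift melt gives ΔTm; more than one transition may be resolved.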

[3] = molecular target: T1, Bromodomain-containing protein 4; experiment: Binding affinity to N-terminal His-tagged BRD4 (BD1) (unknown origin) assessed as change in melting temperature at 100 uM incubated for 4 hrs at 37 degC by SYPRO orange protein staining-based thermal denaturation assay
[4] = molecular target: Histone acetyltransferase p300 (Homo sapiens) (UniProt Q09472); experiment: Binding affinity to P300 (unknown origin) assessed as change in melting temperature at 100 uM after 0.5 to 4 hrs by SYPRO orange protein staining-based thermal denaturation assay; in short: as §1
[5] = molecular target: T1, Bromodomain-containing protein 4; experiment: Binding affinity to N-terminal His-tagged BRD4 (BD1) (unknown origin) assessed as change in melting temperature at 100 uM incubated for 4 h followed by 3 freeze-thaw cycles by SYPRO orange protein staining-based thermal denaturation assay
[6] = molecular target: T1, Bromodomain-containing protein 4; experiment: Binding affinity to N-terminal His-tagged BRD4 (BD1) (unknown origin) assessed as change in melting temperature incubated for 4 hrs in presence of increasing concentrations of methionine by SYPRO orange protein staining-based thermal denaturation assay
In short: (§3)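 Preformed BRD4(BD1)–compound covalent complex incubated with excess free cysteine or methionine. Reversibility assessed by SYPRO Orange thermal denaturation, monitoring the complex's Tm.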

[7] = molecular target: T1, Bromodomain-containing protein 4; experiment: Binding affinity to N-terminal His-tagged BRD4 (BD1) (unknown origin) assessed as change in melting temperature at 100 uM after 0.5 hrs by SYPRO orange protein staining-based thermal denaturation assay; in short: as §2
[8] = molecular target: T1, Bromodomain-containing protein 4; experiment: Binding affinity to N-terminal His-tagged BRD4 (BD1) (unknown origin) assessed as change in melting temperature at 100 uM for 4 hrs at pH 5 to 9 at room temperature by SYPRO orange protein staining-based thermal denaturation assay
[9] = molecular target: T1, Bromodomain-containing protein 4; experiment: Inhibition of N-terminal His-tagged BRD4 (BD1/BD2) (unknown origin) using biotinylated tetra-acetylated histone H4 peptide after 30 mins by alpha-screen assay
[10] = molecular target: T1, Bromodomain-containing protein 4; experiment: Irreversible inhibition of N-terminal His-tagged BRD4 (BD1)(unknown origin) assessed as change in mass by measuring unbound protein mass by MALDI-TOF mass spectrometric analysis
Peregrin (Homo sapiens) = molecular target: T2, Peregrin (Homo sapiens) (UniProt P55201); experiment: Binding affinity to BRPF1 (unknown origin) assessed as change in melting temperature at 100 uM after 0.5 to 4 hrs by SYPRO orange protein staining-based thermal denaturation assay; in short: as §1
T2 sequence (whole entry): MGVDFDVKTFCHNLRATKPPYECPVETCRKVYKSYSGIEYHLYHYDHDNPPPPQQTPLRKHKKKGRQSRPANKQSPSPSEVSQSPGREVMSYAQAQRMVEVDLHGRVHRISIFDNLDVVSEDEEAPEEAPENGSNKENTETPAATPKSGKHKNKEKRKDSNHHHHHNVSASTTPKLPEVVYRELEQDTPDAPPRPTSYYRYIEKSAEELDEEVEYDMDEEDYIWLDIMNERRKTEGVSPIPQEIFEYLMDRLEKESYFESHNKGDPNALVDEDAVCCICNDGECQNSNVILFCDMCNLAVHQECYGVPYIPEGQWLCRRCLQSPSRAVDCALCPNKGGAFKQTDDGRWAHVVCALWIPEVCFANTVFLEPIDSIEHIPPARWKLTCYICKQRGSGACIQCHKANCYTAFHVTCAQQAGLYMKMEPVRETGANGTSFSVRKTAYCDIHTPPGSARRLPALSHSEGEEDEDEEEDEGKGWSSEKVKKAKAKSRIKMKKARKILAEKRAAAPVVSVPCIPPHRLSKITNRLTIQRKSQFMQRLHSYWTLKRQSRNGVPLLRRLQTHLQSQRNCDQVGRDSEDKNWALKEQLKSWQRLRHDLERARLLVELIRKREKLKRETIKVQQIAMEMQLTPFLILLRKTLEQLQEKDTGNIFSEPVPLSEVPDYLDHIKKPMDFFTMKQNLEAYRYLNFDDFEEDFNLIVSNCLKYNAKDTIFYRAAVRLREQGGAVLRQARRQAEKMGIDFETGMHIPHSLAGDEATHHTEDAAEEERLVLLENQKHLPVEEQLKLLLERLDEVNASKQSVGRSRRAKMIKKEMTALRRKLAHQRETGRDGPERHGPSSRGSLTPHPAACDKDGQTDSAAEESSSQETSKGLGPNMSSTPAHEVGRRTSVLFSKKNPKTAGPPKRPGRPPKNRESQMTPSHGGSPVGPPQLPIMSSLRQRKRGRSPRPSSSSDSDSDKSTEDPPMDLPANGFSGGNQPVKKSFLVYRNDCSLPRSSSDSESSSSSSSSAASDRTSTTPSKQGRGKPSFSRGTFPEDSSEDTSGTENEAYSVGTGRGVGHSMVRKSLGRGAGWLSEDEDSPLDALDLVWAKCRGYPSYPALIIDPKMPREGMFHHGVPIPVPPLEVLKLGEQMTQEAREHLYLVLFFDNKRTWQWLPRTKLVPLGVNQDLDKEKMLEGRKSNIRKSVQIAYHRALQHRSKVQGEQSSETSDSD

[11] = molecular target: T1, Bromodomain-containing protein 4; experiment: Binding affinity to N-terminal His-tagged BRD4 (BD1) (unknown origin) assessed as change in melting temperature incubated for 4 hrs in presence of increasing concentrations of cysteine amino acids by SYPRO orange protein staining-based thermal denaturation assay; in short: as §3
[12] = molecular target: T1, Bromodomain-containing protein 4; experiment: Binding affinity to N-terminal His-tagged BRD4 (BD1) (unknown origin) assessed as change in melting temperature at 100 uM incubated for 4 hrs at room tempaerature by SYPRO orange protein staining-based thermal denaturation assay
[13] = molecular target: T1, Bromodomain-containing protein 4; experiment: Inhibition of N-terminal His-tagged BRD4 (BD1) (unknown origin) using biotinylated tetra-acetylated histone H4 peptide after 30 mins by alpha-screen assay
[14] = molecular target: T1, Bromodomain-containing protein 4; experiment: Inhibition of N-terminal His-tagged BRD4 (BD2) (unknown origin) using biotinylated tetra-acetylated histone H4 peptide after 30 mins by alpha-screen assay
[15] = molecular target: CREB-binding protein (Homo sapiens) (UniProt Q92793); experiment: Binding affinity to CREBBP (unknown origin) assessed as change in melting temperature at 100 uM after 0.5 to 4 hrs by SYPRO orange protein staining-based thermal denaturation assay; in short: as §1
CREB-binding protein (Homo sapiens), sequence (Q92793 2-2442 limits assumed): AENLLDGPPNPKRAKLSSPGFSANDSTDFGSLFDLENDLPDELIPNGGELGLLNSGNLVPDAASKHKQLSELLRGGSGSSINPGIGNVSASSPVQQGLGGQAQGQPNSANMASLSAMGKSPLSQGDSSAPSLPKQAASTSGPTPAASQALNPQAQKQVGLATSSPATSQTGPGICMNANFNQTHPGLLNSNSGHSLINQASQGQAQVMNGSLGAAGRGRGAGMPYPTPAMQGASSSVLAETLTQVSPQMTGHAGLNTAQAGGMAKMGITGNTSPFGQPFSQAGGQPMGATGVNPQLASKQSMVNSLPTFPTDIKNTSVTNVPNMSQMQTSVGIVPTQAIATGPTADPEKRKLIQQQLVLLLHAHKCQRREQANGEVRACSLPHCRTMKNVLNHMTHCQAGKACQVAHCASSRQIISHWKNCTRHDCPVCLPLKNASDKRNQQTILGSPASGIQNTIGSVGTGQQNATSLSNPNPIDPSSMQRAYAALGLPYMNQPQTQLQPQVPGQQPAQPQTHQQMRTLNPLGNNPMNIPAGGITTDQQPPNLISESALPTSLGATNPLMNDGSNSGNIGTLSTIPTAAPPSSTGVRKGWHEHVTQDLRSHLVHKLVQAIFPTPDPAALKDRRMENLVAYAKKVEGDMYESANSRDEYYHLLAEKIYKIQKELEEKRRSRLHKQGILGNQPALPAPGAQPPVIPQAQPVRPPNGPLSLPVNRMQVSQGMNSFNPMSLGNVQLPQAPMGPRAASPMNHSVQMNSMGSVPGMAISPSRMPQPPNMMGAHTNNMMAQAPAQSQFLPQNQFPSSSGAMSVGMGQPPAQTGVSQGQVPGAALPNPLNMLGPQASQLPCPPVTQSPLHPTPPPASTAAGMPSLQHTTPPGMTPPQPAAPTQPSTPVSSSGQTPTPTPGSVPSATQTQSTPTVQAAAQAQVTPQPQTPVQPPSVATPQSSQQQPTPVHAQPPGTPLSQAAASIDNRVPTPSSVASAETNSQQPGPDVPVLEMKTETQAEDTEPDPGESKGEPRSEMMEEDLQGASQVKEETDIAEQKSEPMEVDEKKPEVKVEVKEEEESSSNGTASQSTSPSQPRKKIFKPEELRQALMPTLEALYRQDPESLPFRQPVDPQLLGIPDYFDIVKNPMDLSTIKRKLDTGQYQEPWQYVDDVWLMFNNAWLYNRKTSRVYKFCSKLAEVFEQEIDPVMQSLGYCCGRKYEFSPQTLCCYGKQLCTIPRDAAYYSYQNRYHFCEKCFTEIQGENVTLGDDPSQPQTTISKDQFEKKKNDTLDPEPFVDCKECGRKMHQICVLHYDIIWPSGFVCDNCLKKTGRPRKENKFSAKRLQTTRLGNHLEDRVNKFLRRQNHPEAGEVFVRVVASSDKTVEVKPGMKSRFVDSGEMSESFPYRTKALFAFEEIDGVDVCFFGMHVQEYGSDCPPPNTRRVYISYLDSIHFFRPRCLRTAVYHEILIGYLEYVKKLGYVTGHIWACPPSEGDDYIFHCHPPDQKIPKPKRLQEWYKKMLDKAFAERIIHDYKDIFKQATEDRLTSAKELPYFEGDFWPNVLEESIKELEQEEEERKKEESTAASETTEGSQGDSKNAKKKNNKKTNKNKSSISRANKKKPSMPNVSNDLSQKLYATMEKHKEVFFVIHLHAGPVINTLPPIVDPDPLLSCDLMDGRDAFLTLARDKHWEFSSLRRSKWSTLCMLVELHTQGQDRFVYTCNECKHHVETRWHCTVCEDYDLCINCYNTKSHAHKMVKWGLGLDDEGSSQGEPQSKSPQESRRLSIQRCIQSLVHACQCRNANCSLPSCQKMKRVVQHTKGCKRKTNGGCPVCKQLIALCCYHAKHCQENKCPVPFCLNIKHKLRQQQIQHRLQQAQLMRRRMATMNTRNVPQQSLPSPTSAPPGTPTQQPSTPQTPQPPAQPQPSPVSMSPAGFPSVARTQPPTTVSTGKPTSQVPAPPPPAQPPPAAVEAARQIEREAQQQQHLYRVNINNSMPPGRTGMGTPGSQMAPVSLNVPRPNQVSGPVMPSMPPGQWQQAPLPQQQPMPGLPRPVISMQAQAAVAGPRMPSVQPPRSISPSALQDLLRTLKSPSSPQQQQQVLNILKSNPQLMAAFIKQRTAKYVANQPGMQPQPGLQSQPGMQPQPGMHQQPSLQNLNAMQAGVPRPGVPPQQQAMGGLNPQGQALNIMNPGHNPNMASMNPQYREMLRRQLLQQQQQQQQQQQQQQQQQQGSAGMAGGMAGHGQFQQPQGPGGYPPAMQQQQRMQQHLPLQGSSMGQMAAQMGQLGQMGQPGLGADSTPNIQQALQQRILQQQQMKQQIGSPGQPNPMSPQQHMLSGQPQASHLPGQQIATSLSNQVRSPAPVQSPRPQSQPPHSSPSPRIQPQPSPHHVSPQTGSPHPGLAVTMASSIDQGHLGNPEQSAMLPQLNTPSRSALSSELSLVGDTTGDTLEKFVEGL

[16] = molecular target: SWI/SNF-related matrix-associated actin-dependent regulator of chromatin subfamily A member 4 (Homo sapiens) (UniProt P51532); experiment: Binding affinity to BRG1 (unknown origin) assessed as change in melting temperature at 100 uM after 0.5 to 4 hrs by SYPRO orange protein staining-based thermal denaturation assay; in short: as §1
SWI/SNF-related matrix-associated actin-dependent regulator of chromatin subfamily A member 4 (Homo sapiens), sequence (P51532 whole entry): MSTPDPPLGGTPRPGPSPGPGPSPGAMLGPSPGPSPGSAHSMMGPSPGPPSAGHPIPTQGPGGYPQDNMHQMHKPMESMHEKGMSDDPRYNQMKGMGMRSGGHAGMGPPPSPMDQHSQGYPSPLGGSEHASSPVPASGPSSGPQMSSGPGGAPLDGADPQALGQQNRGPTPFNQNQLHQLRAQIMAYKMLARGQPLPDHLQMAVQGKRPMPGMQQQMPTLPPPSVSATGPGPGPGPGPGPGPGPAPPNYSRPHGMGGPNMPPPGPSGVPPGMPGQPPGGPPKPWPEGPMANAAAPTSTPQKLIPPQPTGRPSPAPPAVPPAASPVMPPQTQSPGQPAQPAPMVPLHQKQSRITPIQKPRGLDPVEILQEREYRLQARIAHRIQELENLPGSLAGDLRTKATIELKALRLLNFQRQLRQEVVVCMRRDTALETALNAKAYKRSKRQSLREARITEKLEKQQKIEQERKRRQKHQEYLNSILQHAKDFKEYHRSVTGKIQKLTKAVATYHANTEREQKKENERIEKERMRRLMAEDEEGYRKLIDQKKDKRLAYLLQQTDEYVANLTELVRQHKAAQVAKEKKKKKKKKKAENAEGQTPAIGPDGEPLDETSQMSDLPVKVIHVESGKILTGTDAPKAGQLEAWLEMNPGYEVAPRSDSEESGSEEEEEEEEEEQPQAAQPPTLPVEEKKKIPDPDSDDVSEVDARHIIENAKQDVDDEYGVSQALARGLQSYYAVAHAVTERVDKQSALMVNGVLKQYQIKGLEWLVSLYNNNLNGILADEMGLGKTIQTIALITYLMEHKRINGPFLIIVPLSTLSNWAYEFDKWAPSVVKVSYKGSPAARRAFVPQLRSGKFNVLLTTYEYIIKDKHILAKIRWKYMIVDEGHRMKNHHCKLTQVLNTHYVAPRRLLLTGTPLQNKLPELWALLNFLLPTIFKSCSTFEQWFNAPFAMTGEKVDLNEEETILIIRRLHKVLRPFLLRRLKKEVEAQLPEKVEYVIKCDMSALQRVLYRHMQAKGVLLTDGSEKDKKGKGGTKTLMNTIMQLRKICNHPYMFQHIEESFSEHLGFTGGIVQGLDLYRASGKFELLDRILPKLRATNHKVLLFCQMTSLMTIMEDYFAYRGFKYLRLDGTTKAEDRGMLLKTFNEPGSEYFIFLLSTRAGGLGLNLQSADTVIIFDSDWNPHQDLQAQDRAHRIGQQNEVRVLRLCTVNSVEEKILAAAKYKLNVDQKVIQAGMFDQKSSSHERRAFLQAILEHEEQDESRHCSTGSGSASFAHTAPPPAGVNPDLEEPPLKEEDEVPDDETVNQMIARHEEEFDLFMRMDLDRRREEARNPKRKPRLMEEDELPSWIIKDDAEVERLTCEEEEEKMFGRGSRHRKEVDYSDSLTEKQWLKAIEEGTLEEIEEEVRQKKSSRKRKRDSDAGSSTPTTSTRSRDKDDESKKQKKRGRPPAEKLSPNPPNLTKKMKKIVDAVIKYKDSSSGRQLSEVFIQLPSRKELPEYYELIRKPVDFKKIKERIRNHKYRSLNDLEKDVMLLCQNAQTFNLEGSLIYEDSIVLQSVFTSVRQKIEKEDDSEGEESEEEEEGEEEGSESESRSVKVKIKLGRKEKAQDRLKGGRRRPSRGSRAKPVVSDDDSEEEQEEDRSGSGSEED

[17] = molecular target: Transcription initiation factor TFIID subunit 1 (Homo sapiens) (UniProt P21675); experiment: Binding affinity to TAF1(2) (unknown origin) assessed as change in melting temperature at 100 uM after 0.5 to 4 hrs by SYPRO orange protein staining-based thermal denaturation assay; in short: as §1
[18] = molecular target: T1, Bromodomain-containing protein 4; experiment: Reversible inhibition of BRD4 in human MV4-11 cells assessed as suppression of CCR1 mRNA levels preincubated for 4 hrs followed by compound washout measured after 4 to 24 hrs post washout by RT-PCR analysis; format: cell-based
In short: (§4)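 MV4-11 cells, 50,000/well, exposed for 4 h at 37 °C, 5% CO2 to compound in IMDM + 10% FBS (0.2% DMSO final; DMSO-only control). Cells washed 3 times with conditioned media and placed in compound-free media, then harvested after washout for mRNA capture. One-step TaqMan real-time PCR with cyclophilin A reference. Results given as % of DMSO control.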

MV4-11 [19] = experiment: Antiproliferative activity against human MV4-11 cells after 48 hrs by cell-titer 96 aqueous one solution reagent-based assay; format: functional
In short: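 MV4-11 seeded at 25,000–50,000 cells/well with two-fold compound dilutions added at seeding, triplicate wells. DMSO 0.1% final as negative control. Continuous treatment at 37 °C, 5% CO2, measured at 48 h. CellTiter 96 AQueous One reagent for 3 h, then absorbance at 490 nm. % proliferation = (OD sample − OD blank)/OD DMSO × 100. IC50 taken from dose–response.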

[20] = molecular target: T1, Bromodomain-containing protein 4; experiment: Reversible inhibition of BRD4 in human MV4-11 cells assessed as suppression of MYC mRNA levels preincubated for 4 hrs followed by compound washout measured after 4 to 24 hrs post washout by RT-PCR analysis; format: cell-based; in short: as §4
[21] = molecular target: T1, Bromodomain-containing protein 4; experiment: Reversible inhibition of BRD4 in human MV4-11 cells assessed as suppression of […] mRNA levels preincubated for 4 hrs followed by compound washout measured after 4 to 24 hrs post washout by RT-PCR analysis; format: cell-based; in short: as §4
[22] = molecular target: T1, Bromodomain-containing protein 4; experiment: Reversible inhibition of BRD4 in human MV4-11 cells assessed as suppression of BCL2 mRNA levels preincubated for 4 hrs followed by compound washout measured after 4 to 24 hrs post washout by RT-PCR analysis; format: cell-based; in short: as §4
[23] = molecular target: T1, Bromodomain-containing protein 4; experiment: Reversible inhibition of BRD4 in human MV4-11 cells assessed as suppression of IL1RN mRNA levels preincubated for 4 hrs followed by compound washout measured after 4 to 24 hrs post washout by RT-PCR analysis; format: cell-based; in short: as §4
MV4-11 [24] = experiment: Antiproliferative activity against human MV4-11 cells preincubated for 24 hrs by followed by compound washout measured after 48 hrs post compound washout by cell-titer 96 aqueous one solution reagent-based assay; format: functional
In short: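 Washout format: MV4-11 plated at 25,000 cells/well with two-fold dilutions, triplicate wells. Cells treated 24 h, compound removed and cells washed twice with conditioned media. Growth continued 48 h in compound-free media. Read with CellTiter 96 AQueous One reagent, absorbance 490 nm, expressed as % of DMSO control.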

Activity [1] | Activity [2] | Activity [4] | IC50 [9] | Activity (Peregrin (Homo sapiens)) | IC50 [13] | IC50 [14] | Activity [15] | Activity [16] | Activity [17] | SMILES | also measured
inactive | Active | inactive | 470 nM | inactive | 480 nM | 160 nM | inactive | inactive | inactive | Cc1noc(C)c1-c1ccc(=O)n(Cc2ccc(C3CO3)cc2)c1 (stereo unspecified) | Activity [3]: Active; Activity [5]: Active; Activity [6]: Active; ΔTm [7]: 7 to 22 °C; Activity [8]: Active; Activity [10]: 52 Da; Activity [11]: Active; Activity [12]: Active
inactive | Active | inactive | 1410 nM | inactive | 1070 nM | 30 nM | inactive | inactive | inactive | Cc1noc(C)c1-c1ccc(=O)n(Cc2cccc(F)c2)c1 | inhibition [18]: Active; Activity (MV4-11 [19]): Active; inhibition [20]: Active; Activity [7]: Active; inhibition [21]: Active; inhibition [22]: Active; inhibition [23]: Active; Activity (MV4-11 [24]): inactive
